Measured values as given in ChEMBL document CHEMBL1268901, “Synthesis and in vitro antiviral activities of 3'-fluoro (or chloro) and 2',3'-difluoro 2',3'-dideoxynucleoside analogs against hepatitis B and C viruses” (Bioorg Med Chem, 2010).
In brackets after ≈: the same amount, converted by molar mass.

What was measured:
Duck hepatitis B virus [1] = test: Antiviral activity against DHBV infected in duck hepatocytes assessed as inhibition of viral DNA replication at 10 ug/ml after 15 days relative to control; conditions: Hepatocyte, 360 h
[2] = Cytotoxicity against human HuH7 cells after 2 days by XTT assay; assay type: cell-based, Huh-7
Procedure, shortened: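 Huh-7 cells seeded at 1 × 10⁵ cells/well, allowed to attach 6–8 h, then medium replaced with compound at 200, 100, 50, 10 and 1 µg/mL; DMSO control. Incubated 2 days at 37 °C, XTT reagent added for 4 h at 37 °C, absorbance read at 450–500 nm; CC50 reported.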

Duck hepatitis B virus [3] = test: Antiviral activity against DHBV infected in duck hepatocytes assessed as inhibition of viral DNA replication after 15 days; conditions: Hepatocyte, 360 h
Hepatitis C virus = test: Antiviral activity against HCV 1a infected in human HuH7 cells assessed as reduction of viral RNA level at 20 ug/ml […] by QRT-PCR analysis; assay type: functional, Hepacivirus hominis; conditions: subtype 1a, Huh-7
Hepatitis B virus [4] = test: Antiviral activity against HBV infected in human HepG2(2.2.15) cells assessed as inhibition of viral replication at 10 ug/ml […] relative to control; assay type: functional; conditions: HepG2 2.2.15, 48 h
Hepatitis B virus [5] = test: Antiviral activity against HBV infected in human HepG2(2.2.15) cells assessed as inhibition of viral replication after 2 days; assay type: functional, organism-based; conditions: HepG2 2.2.15, 48 h
Duck hepatitis B virus [6] = test: Antiviral activity against DHBV infected in duck hepatocytes assessed as inhibition of viral DNA replication at 1 ug/ml after 15 days relative to control; conditions: Hepatocyte, 360 h
Hepatitis B virus [7] = test: Antiviral activity against HBV infected in human HepG2(2.2.15) cells assessed as inhibition of viral replication at 5 ug/ml […] relative to control; assay type: functional; conditions: HepG2 2.2.15, 48 h
Hepatitis B virus [8] = test: Antiviral activity against HBV infected in human HepG2(2.2.15) cells assessed as inhibition of viral replication at 0.5 to 1 ug/ml […] relative to control; assay type: functional
Duck hepatitis B virus [9] = test: Antiviral activity against DHBV infected in duck hepatocytes assessed as inhibition of viral DNA replication at 0.5 to 1 ug/ml after 15 days relative to control
Duck hepatitis B virus [10] = test: Antiviral activity against DHBV infected in duck hepatocytes assessed as inhibition of viral DNA replication at 5 ug/ml after 15 days relative to control; conditions: Hepatocyte, 360 h

Compound	inhibition at 10 µg/mL (Duck hepatitis B virus [1]) [%]	CC50 at 48 h [2] [µg/mL]	EC50 (Duck hepatitis B virus [3]) [µg/mL]	inhibition at 20 µg/mL (Hepatitis C virus) [%]	inhibition at 10 µg/mL (Hepatitis B virus [4]) [%]	EC50 (Hepatitis B virus [5]) [µg/mL]	inhibition at 1 µg/mL (Duck hepatitis B virus [6]) [%]	inhibition at 5 µg/mL (Hepatitis B virus [7]) [%]	inhibition (INH) (Hepatitis B virus [8]) [%]	inhibition (INH) (Duck hepatitis B virus [9]) [%]	inhibition at 5 µg/mL (Duck hepatitis B virus [10]) [%]
Cc1cn([C@H]2C[C@H](Cl)[C@@H](CO)O2)c(=O)[nH]c1=O	55	> 200	10 (≈ 38.4 µM)	0	56	10 (≈ 38.4 µM)	–	–	–	–	–
O=c1[nH]c(=O)n([C@H]2C[C@H](Cl)[C@@H](CO)O2)cc1F	0	> 200	–	0	0	–	–	–	–	–	–
O=c1[nH]c(=O)n([C@H]2C[C@@H](Cl)[C@@H](CO)O2)cc1F	50	> 200	10 (≈ 37.8 µM)	30	50	10 (≈ 37.8 µM)	–	–	–	–	–
NC(=O)c1ncn([C@@H]2O[C@H](CO)[C@@H](O)[C@H]2O)n1 [RIBAVIRIN]	–	–	–	50	–	–	–	–	–	–	–
Cc1cn([C@@H]2O[C@H](CO)[C@@H](F)[C@H]2F)c(=O)[nH]c1=O	0	> 100	–	0	0	–	–	–	–	–	–
O=c1[nH]c(=O)n([C@H]2C[C@H](F)[C@@H](CO)O2)cc1F	0	> 100	–	28	0	–	–	–	–	–	–
O=c1[nH]c(=S)c(F)cn1[C@H]1C[C@H](F)[C@@H](CO)O1	0	> 100	–	0	0	–	–	–	–	–	–
O=c1ccn([C@@H]2O[C@H](CO)[C@@H](F)[C@H]2F)c(=O)[nH]1	0	> 200	–	0	0	–	–	–	–	–	–
O=c1[nH]c(=O)n([C@H]2C[C@H](F)[C@@H](CO)O2)cc1CO	75	> 200	1 (≈ 3.84 µM)	30	58	5 (≈ 19.2 µM)	50	50	–	–	–
O=c1[nH]c(=O)n([C@H]2C[C@H](F)[C@@H](CO)O2)cc1C(F)(F)F	20	> 100	–	25	20	–	–	–	–	–	–
O=c1[nH]c(=S)ccn1[C@H]1C[C@H](F)[C@@H](CO)O1	25	> 100	–	0	20	–	–	–	–	–	–
CCc1cn([C@H]2C[C@H](F)[C@@H](CO)O2)c(=O)[nH]c1=O	0	> 200	–	0	0	–	–	–	–	–	–
O=c1[nH]c(=O)n([C@H]2C[C@H](F)[C@@H](CO)O2)cc1O	0	> 100	–	0	0	–	–	–	–	–	–
Nc1ccn([C@@H]2CS[C@H](CO)O2)c(=O)n1 [LAMIVUDINE]	–	–	0.05 (≈ 0.218 µM)	–	–	–	–	–	88	96	–
O=c1[nH]c(=O)n([C@H]2C[C@H](F)[C@@H](CO)O2)cc1I	63	< 100	5 (≈ 14 µM)	40	60	5 (≈ 14 µM)	–	50	–	–	50
